Here are results for ten compounds from ChEMBL document CHEMBL1155309, “Synthesis of 3,6-disubstituted 7H-1,2,4-triazolo[3,4-b]-1,3,4-thiadiazines as novel analgesic/anti-inflammatory compounds” (Eur J Med Chem, 2009).

In data set [1] the test system is Mus musculus. As to the kind of experiment: Antiinflammatory activity in BALB/c mouse assessed as inhibition of carrageenan-induced paw edema at 200 mg/kg, po after 360 mins. To be noted: 6 h. It is filed as functional. The essentials:
(§1)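 Oral dosing in 0.5% CMC/water suspension, vehicle for controls. 1 h later, carrageenan (0.5 mg/25 µl saline) injected subplantar into right hind paw, 25 µl saline into left. Right–left footpad thickness measured by dial callipers every 90 min for 6 h. % inhibition = [(n − n′)/n]×100 versus control. Groups of 3 (100 mg/kg screen) or 4–5 mice.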
On the technique in general: In the carrageenan paw model, swelling and tenderness develop within hours.

Data set [2] deals with Mus musculus. As to the kind of experiment: Analgesic activity in BALB/c mouse assessed as decrease in acetic acid-induced writhing at 100 mg/kg, po administered 1 hr prior to acetic acid challenge by Koster's test. It is filed as functional. The essentials:
(§2)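 Test samples suspended in distilled water/0.5% CMC given orally; vehicle to controls. 1 h later, 3% (w/v) acetic acid i.p. (0.1 ml/10 g). Starting 5 min after injection, writhings counted for 10 min. Result expressed as % change from writhing controls. Groups of 4 mice (preliminary 100 mg/kg) or 4–5 mice (50/200 mg/kg). Two-tailed Student's t test.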
For orientation: In writhing tests, fewer writhes than in controls are read as antinociception.

Data set [3] deals with Mus musculus. As to the kind of experiment: Analgesic activity in BALB/c mouse assessed as decrease in acetic acid-induced writhing at 50 mg/kg, po administered 1 hr prior to acetic acid challenge by Koster's test. Type of data set: functional. The essentials:
as §2

Data set [4] deals with Mus musculus. The data set can be described thus: Analgesic activity in BALB/c mouse assessed as decrease in acetic acid-induced writhing at 200 mg/kg, po administered 1 hr prior to acetic acid challenge by Koster's test. Type of data set: functional. The essentials: as §2
The test system of data set [5] is Mus musculus. The data set can be described thus: Gastrointestinal toxicity in BALB/c mouse assessed as acute ulcerogenic risk at 200 mg/kg, po. Type of data set: organism-based. The arrangement: dose 200 mg/kg, route oral. As to conditions: in vivo. The essentials:
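Mice, fasted overnight with free water, received 200 mg/kg orally as a suspension in distilled water with 0.5% carboxymethyl cellulose, in groups of 4–5. They were first used in the acetic acid writhing test. Eight hours after that test they were killed under deep ether anaesthesia, and their stomachs were removed and scored for ulcers. Acetylsalicylic acid 200 mg/kg was the reference.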

The test system of data set [6] is Mus musculus. The data set can be described thus: Antioxidant activity in BALB/c mouse assessed as TBARS level per gram of wet weight of tissue at 200 mg/kg, po. Type of data set: functional. The arrangement: unit: nmol/g. The gist of the method:
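Mice dosed orally at 200 mg/kg were killed under ether 8 h after the writhing test and stomachs removed. Tissue extract supernatant obtained by centrifugation (1000×g 10 min, then 2000×g 30 min, 4 °C). Heated with TBA in boiling water for 60 min, TCA added, absorbance read at 532 nm against blank tissue. Calibrated with 1,1,3,3-tetraethoxypropane; reported as nmol TBARS/g wet tissue.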

Data set [7] has as its system Mus musculus. The data set can be described thus: Acute toxicity in BALB/c mouse assessed as diarrhea and depression at 50 to 200 mg/kg, po after 72 hrs. It is filed as organism-based. The arrangement: dose 50-200 mg/kg, route oral. As to conditions: in vivo.
For data set [8], the system named is Mus musculus. As to the kind of experiment: Antiinflammatory activity in BALB/c mouse assessed as inhibition of carrageenan-induced paw edema at 200 mg/kg, po after 270 mins. To be noted: 4.5 h.
The test system of data set [9] is Mus musculus. As to the kind of experiment: Antiinflammatory activity in BALB/c mouse assessed as inhibition of carrageenan-induced paw edema at 100 mg/kg, po after 90 mins. Type of data set: functional. As to conditions: 1.5 h. The gist of the method:
as §1

Data set [10] concerns Mus musculus. As to the kind of experiment: Antiinflammatory activity in BALB/c mouse assessed as inhibition of carrageenan-induced paw edema at 100 mg/kg, po after 180 mins. To be noted: 3 h.

Regarding `COc1ccc(CCc2n[nH]c(=S)n2N)cc1`, the values for the inhibition in vivo at 200 mg/kg in [1], in data set [4] and in data set [8] were 37.5%, 56.1% and 33.9%, respectively. In addition, the inhibition in vivo at 100 mg/kg in data set [2] came out at 56.6%. The inhibition in vivo at 50 mg/kg in data set [3] worked out at 9.5%. Besides, the Activity result in [5] is listed as “Non-toxic”; in data set [6], 105.9 nmol; in [7], “Non-toxic”.
For `COc1ccc(CCc2nnc3n2N=C(c2ccc(F)cc2)CS3)cc1`, the inhibition in vivo at 100 mg/kg was determined as 26% in data set [9], 29.2% in [2] and 33.7% in [10]. For the same compound, the figures for the inhibition in vivo at 200 mg/kg in data set [1], in [4] and in data set [8] were 27.1%, 37% and 34%, respectively. Moreover, in data set [3], the inhibition in vivo at 50 mg/kg is 25%. Also, the Activity in [6] is 103.5 nmol; in [7], “Non-toxic”.
Take `COc1ccc(Cc2nnc3n2N=C(c2ccc(F)cc2)CS3)cc1`: the values for the inhibition in vivo at 200 mg/kg in data set [1], in data set [4] and in data set [8] were 41.7%, 31.5% and 53.6%, respectively. Further, the inhibition in vivo at 100 mg/kg in data set [2] came to 26.3%; in [10], 34.3%. In addition, the inhibition in vivo at 50 mg/kg in [3] worked out at 20.5%. In addition, the Activity in [6] is reported as 95.4 nmol; in [7] it was “Non-toxic”.
As to `COc1cc(Cc2nnc3n2N=C(c2ccc(F)cc2)CS3)cc(OC)c1OC`, the results for the inhibition in vivo at 200 mg/kg in data set [1], in [4] and in data set [8] were 25%, 52.2% and 24.9%, respectively. In addition, the inhibition in vivo at 100 mg/kg in data set [2] is 35%; in [10] it was 26.8%. In addition, the inhibition in vivo at 50 mg/kg in [3] stood at 22.1%. For the same compound, the Activity in [6] is 107.6 nmol; in [7], “Non-toxic”.
For `COc1cc(Cc2nnc3n2N=C(c2ccc(Cl)cc2)CS3)cc(OC)c1OC`, the inhibition in vivo at 200 mg/kg in data set [1] is 25%; in [4], 23.4%; in data set [8], 41%. In addition, the inhibition in vivo at 100 mg/kg in data set [2] was 32.6%. Further, in [3], the inhibition in vivo at 50 mg/kg was 13.5%. In addition, the Activity in [6] is given as 101.1 nmol; in data set [7] it was “Non-toxic”.
In the case of `COc1ccc(Cc2nnc3n2N=C(c2ccccc2)CS3)cc1`, the inhibition in vivo at 100 mg/kg in data set [2] stood at 39.5%. Also, in [3], the inhibition in vivo at 50 mg/kg amounted to 14.3%. In addition, the inhibition in vivo at 200 mg/kg in data set [4] worked out at 46.4%. Besides, the Activity in data set [6] is given as 112.3 nmol; in [7], “Non-toxic”.
In the case of `CC(=O)Oc1ccccc1C(=O)O` [ASPIRIN], the inhibition in vivo at 200 mg/kg in data set [4] came out at 54.4%. Moreover, in data set [6], the Activity stood at 118.2 nmol.
Turning to `COc1ccc2c(c1)c(CC(=O)O)c(C)n2C(=O)c1ccc(Cl)cc1` [INDOMETHACIN], the inhibition in vivo at 100 mg/kg worked out at 41.9% in data set [9] and 43.1% in [10].
Consider `COc1ccc(CCc2nnc3n2N=C(c2ccccc2)CS3)cc1`, for which the values for the inhibition in vivo at 200 mg/kg in data set [1], in data set [4] and in data set [8] were 37.5%, 44.2% and 50%, respectively. Besides, the inhibition in vivo at 100 mg/kg in data set [2] was 42.8%. Further, in [3], the inhibition in vivo at 50 mg/kg is 6.4%. For the same compound, the Activity in data set [6] was 110.8 nmol; in [7] it was “Non-toxic”.
Regarding `COc1cc(CCc2nnc3n2N=C(c2ccccc2)CS3)cc(OC)c1OC`, the inhibition in vivo at 100 mg/kg came to 31.7% in data set [9], 17.1% in [2] and 38.5% in [10]. Besides, the inhibition in vivo at 200 mg/kg in [1] was determined as 29.2%; in data set [4] it was 27.5%; in data set [8], 46.4%. Also, the inhibition in vivo at 50 mg/kg in data set [3] is 32.4%. For the same compound, the Activity is 100.3 nmol in data set [6] and “Non-toxic” in data set [7].

In general, inhibition in vivo refers to the change of the read-out against control, counted positive when it falls.
